We go through 5 compounds from ChEMBL document CHEMBL4765247, “Novel mouse GABA uptake inhibitors with enhanced inhibitory activity toward mGAT3/4 and their effect on pain threshold in mice” (Eur J Med Chem, 2020).

Usually residual activity stands for the share of the control activity or signal that is left under treatment. One may read the IC50 as the concentration at which inhibition is half-maximal. For orientation: logP means the decadic logarithm of the partition coefficient of the neutral form, usually between octanol and water. For orientation: pIC50 means the negative decadic logarithm of the IC50, by convention in mol/L.

Activity calls are given as the source filed them.

The test system of series [1] is Mus musculus. The series can be described thus: Antiallodynic activity in oxaliplatin-induced […] neuropathy pain Albino Swiss mouse model assessed as reduced late-phase tactile allodynia at 30 mg/kg, ip administered after 7 days of oxaliplatin stimulation by van Frey test. Format: functional, organism-based. The gist of the method:
(§1)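 Oxaliplatin-induced peripheral neuropathy in mice was tested in the acute and late phases. Compounds were given i.p. and tactile allodynia was read 1 h later by von Frey as the mean force to elicit paw withdrawal (n=7-10). Results are mean ± SEM, analysed by one-way ANOVA with Tukey's test against pre-drug force and non-neuropathic controls.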

The test system of series [2] is Mus musculus. The series can be described thus: Antiallodynic activity in oxaliplatin-induced […] neuropathy pain Albino Swiss mouse model assessed as reduced acute-phase tactile allodynia at 30 mg/kg, ip administered after 3 hrs of oxaliplatin stimulation and measured after 1 hr by von Frey test. Format: functional, organism-based. An outline of the steps:
as §1

Series [3] concerns the target Sodium- and chloride-dependent GABA transporter 1 (Mus musculus) (UniProt P31648). The experiment in a line: Displacement of [3H]NO711 from mouse GAT1 expressed in HEK293 cells at 100 uM measured after 40 mins of incubation by LC-ESI-MS-MS method. To be noted: in the assay text read “NO711” for “[3H]NO711”. Format: cell-based. The gist of the method:
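Competitive MS Binding Assay for mGAT1 using NO-711 as a nonlabeled marker, quantified by LC–ESI–MS–MS. Compounds were screened at 100 µM. […] Otherwise, the percentage of remaining binding at 100 µM is given.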

In series [4] the test system is Mus musculus. The experiment in a line: Antihyperalgesic activity in oxaliplatin-induced […] late neuropathy pain Albino Swiss mouse model assessed as reduction in cold allodynia at 30 mg/kg, ip administered after 7 days of oxaliplatin stimulation by cold plate method. It counts as functional, organism-based. An outline of the steps:
(§2)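 For cold allodynia, oxaliplatin-treated mice were placed on a cold plate in the acute and late phases of neuropathy after i.p. dosing. The readout was mean latency to pain reaction (n=7-10). Results are mean ± SEM, analysed by one-way ANOVA with Tukey's post hoc test against non-neuropathic controls.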

Series [5] deals with Mus musculus. The series can be described thus: Antihyperalgesic activity in STZ-induced diabetic neuropathy pain Albino Swiss mouse model assessed as reduced heat nociceptive threshold at 30 mg/kg, ip administered after 3 weeks of STZ stimulation and measured after 1 hr by hot plate method. It counts as functional, organism-based. An outline of the steps: (§3)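 Heat hyperalgesia in STZ-diabetic neuropathic mice (3 weeks after i.p. STZ) was measured on a hot plate 1 h after i.p. dosing. The readout was latency to pain reaction, comparing pre-drug and post-drug values (n=9-10). Results are mean ± SEM, analysed by one-way ANOVA with Tukey's post hoc test against normoglycemic controls.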
For orientation: Thermal pain tests record how soon the animal reacts.

For series [6], the system named is Mus musculus. The experiment in a line: Antiallodynic activity in oxaliplatin-induced peripheral neuropathy pain Albino Swiss mouse model assessed as reduced late-phase tactile allodynia at 30 mg/kg, ip administered after […] of oxaliplatin stimulation and measured after 1 hr by van Frey test.
Series [7] relates to Mus musculus. The experiment in a line: Antiallodynic activity in STZ-induced diabetic neuropathy pain Albino Swiss mouse model assessed as reduced tactile allodynia at 10 mg/kg, ip administered after 3 weeks of STZ stimulation and measured after 1 hr by von Frey test. It counts as functional, organism-based. An outline of the steps:
(§4)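 STZ given i.p. to induce type I diabetes in mice. About 3 weeks (21 days) later, test doses of 5, 10 and 30 mg/kg were given i.p. Von Frey tactile allodynia was read 1 h after dosing as the mean force needed to elicit paw withdrawal (n=10). Results are mean ± SEM, analysed by one-way ANOVA with Tukey's test against pre-drug force and normoglycemic controls.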

Series [8] has as its system Mus musculus. The series can be described thus: Antihyperalgesic activity in STZ-induced diabetic neuropathy pain Albino Swiss mouse model assessed as reduced heat nociceptive threshold at 10 mg/kg, ip administered after 3 weeks of STZ stimulation and measured after 1 hr by hot plate method. Format: functional, organism-based. The gist of the method:
as §3

The target of series [9] is Sodium- and chloride-dependent GABA transporter 1 (Mus musculus, UniProt P31648). The experiment in a line: Inhibition of mouse GAT1 expressed in HEK293 cell line assessed as inhibition of [3H]GABA uptake measured after 35 mins by liquid scintillation method. Format: cell-based. An outline of the steps:
(§5)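 Otherwise, the remaining uptake at 100 µM is reported as a percentage. Values without SEM come from a single triplicate experiment.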

For series [10], the system named is Mus musculus. The series can be described thus: Antiallodynic activity in STZ-induced diabetic neuropathy pain Albino Swiss mouse model assessed as reduced tactile allodynia at 30 mg/kg, ip administered after 3 weeks of STZ stimulation and measured after 1 hr by von Frey test. Format: functional, organism-based. The gist of the method: as §4
Series [11] has as its system Mus musculus. The experiment in a line: Antihyperalgesic activity in oxaliplatin-induced […] acute neuropathy pain Albino Swiss mouse model assessed as reduction in cold allodynia at 10 mg/kg, ip administered after 3 hrs of oxaliplatin stimulation by cold plate method. Format: functional, organism-based. The gist of the method:
as §2

A short description of series [12]: Lipophilicity, logP of the compound by UPLC-MS method. It counts as physicochemical. To be noted: octanol/water; read-out: logP. An outline of the steps: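 LogP measured by UPLC on a BEH C18 column (2.1 × 100 mm, 1.7 µm, with C18 pre-column) coupled to an ESI tandem quadrupole MS. The method was calibrated with reference compounds of established logP values.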

The test system of series [13] is Mus musculus. The experiment in a line: Antiallodynic activity in STZ-induced diabetic neuropathy pain Albino Swiss mouse model assessed as reduced tactile allodynia at 5 mg/kg, ip administered after 3 weeks of STZ stimulation and measured after 1 hr by von Frey test. Format: functional, organism-based. The gist of the method: as §4
Series [14] relates to Mus musculus. The experiment in a line: Antiallodynic activity in oxaliplatin-induced peripheral neuropathy pain Albino Swiss mouse model assessed as reduced acute-phase tactile allodynia at 10 mg/kg, ip administered after 3 hrs of oxaliplatin stimulation and measured after 1 hr by von Frey test.
Series [15] concerns Mus musculus. The experiment in a line: Antihyperalgesic activity in oxaliplatin-induced […] late neuropathy pain Albino Swiss mouse model assessed as reduction in cold allodynia at 10 mg/kg, ip administered after 7 days of oxaliplatin stimulation by cold plate method. It counts as functional, organism-based. The gist of the method:
as §2

Series [16] has as its system Mus musculus. The experiment in a line: Antihyperalgesic activity in oxaliplatin-induced […] acute neuropathy pain Albino Swiss mouse model assessed as reduction in cold allodynia at 30 mg/kg, ip administered after 3 hrs of oxaliplatin stimulation by cold plate method. It counts as functional, organism-based. An outline of the steps:
as §2

The target of series [17] is T1, GABA transporter 4 (Mus musculus, UniProt P31650).
T1 sequence (P31650 whole entry): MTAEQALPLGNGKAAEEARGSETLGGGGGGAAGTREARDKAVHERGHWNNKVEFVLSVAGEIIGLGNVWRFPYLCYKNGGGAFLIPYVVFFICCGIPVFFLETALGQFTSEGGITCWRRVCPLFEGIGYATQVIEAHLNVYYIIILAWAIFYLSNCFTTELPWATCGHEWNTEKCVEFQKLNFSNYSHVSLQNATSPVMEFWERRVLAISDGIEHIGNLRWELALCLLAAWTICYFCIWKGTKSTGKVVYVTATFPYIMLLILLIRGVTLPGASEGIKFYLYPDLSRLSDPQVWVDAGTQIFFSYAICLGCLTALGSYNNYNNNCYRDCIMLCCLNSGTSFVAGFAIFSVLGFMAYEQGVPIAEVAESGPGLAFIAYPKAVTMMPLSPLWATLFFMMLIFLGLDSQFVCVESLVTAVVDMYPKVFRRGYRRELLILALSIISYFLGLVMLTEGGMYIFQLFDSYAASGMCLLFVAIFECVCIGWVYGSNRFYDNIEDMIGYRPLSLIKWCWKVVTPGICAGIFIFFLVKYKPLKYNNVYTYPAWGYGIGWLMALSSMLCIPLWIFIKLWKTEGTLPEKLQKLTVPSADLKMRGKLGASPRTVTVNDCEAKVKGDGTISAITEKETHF
The series can be described thus: Inhibition of mouse GAT4 expressed in HEK293 cell line assessed as inhibition of [3H]GABA uptake measured after 35 mins by liquid scintillation method. It counts as cell-based. The gist of the method: as §5

For series [18], the target named is Sodium- and chloride-dependent GABA transporter 1 (Mus musculus) (UniProt P31648). The experiment in a line: Inhibition of mouse GAT1 expressed in HEK293 cell line assessed as inhibition of [3H]GABA uptake at 100 uM measured after 35 mins by liquid scintillation method; values are per cent of control.
Series [19] relates to BGT1 (Mus musculus, Slc6a12). The experiment in a line: Inhibition of mouse GAT2 expressed in HEK293 cell line assessed as residual [3H]GABA uptake at 100 uM measured after 35 mins by liquid scintillation method.
For series [20], the target named is Betaine/GABA transporter BGT1 (Mus musculus, Slc6a12). The series can be described thus: Inhibition of mouse GAT2 expressed in HEK293 cell line assessed as inhibition of [3H]GABA uptake measured after 35 mins by liquid scintillation method.
The target in series [21] is GABA transporter 3 (Mus musculus, Slc6a13). The experiment in a line: Inhibition of mouse GAT3 expressed in HEK293 cell line assessed as inhibition of [3H]GABA uptake measured after 35 mins by liquid scintillation method.

Regarding `Cc1ccsc1C(=CCCN(C)C(CCO)C(=O)NCc1ccccc1Cl)c1sccc1C` (stereo unspecified), the result in series [1], in [2], in [6], in series [7], in [10] and in series [14] was Active. The compound further yielded a residual activity in [3] of 77%. In addition, the result in [4], in series [5], in [8], in [11], in [13] and in [15] was inactive. The result in series [16] was inactive. Further, the IC50 in series [9] was 13.8 µM; in series [17], 5.75 µM. The logP in series [12] was determined as 6.23.

In the case of `Cc1ccsc1C(=CCCN(C)C(CCO)C(=O)N1CCOCC1)c1sccc1C` (stereo unspecified), the figures for the residual activity in [3], in series [18] and in series [19] were 84%, 57% and 76%, respectively. The logP in series [12] amounted to 4.75. In series [17], the IC50 is 33.1 µM.

As for `Cc1ccsc1C(=CCCN(C)C(CO)C(=O)NCc1ccc(Cl)cc1)c1sccc1C` (stereo unspecified), the result in series [1], in [2] and in [10] was Active. In series [3], this compound yielded a residual activity of 66%. For the same compound, the outcome in [4], in [5], in series [7], in [8], in series [13] and in [16] was inactive. Also, the IC50 is 20.4 µM in series [9] and 9.55 µM in series [17]. In [12], the logP was 6.47.

On to `Cc1ccsc1C(=CCCN(C)C(CO)C(=O)NCc1ccccc1Cl)c1sccc1C` (stereo unspecified), for which the residual activity in [3] was determined as 96%; in [18], 61%; in series [19] it was 65%. Further, the IC50 in series [17] is 77.6 µM.

Regarding `COc1ccc(C(OCCN2CCC[C@H](C(=O)O)C2)(c2ccc(OC)cc2)c2ccc(OC)cc2C)cc1`, the figures for the pIC50 in [20] and in [21] were 4.12 and 4.85, respectively.
